# Published values pooled from the literature.
# Compare with care: the assays were run in different laboratories.
# Target: Ephrin type-B receptor 3 (EPHB3, Homo sapiens, UniProt P54753)
# One construct used (P54753 34-998): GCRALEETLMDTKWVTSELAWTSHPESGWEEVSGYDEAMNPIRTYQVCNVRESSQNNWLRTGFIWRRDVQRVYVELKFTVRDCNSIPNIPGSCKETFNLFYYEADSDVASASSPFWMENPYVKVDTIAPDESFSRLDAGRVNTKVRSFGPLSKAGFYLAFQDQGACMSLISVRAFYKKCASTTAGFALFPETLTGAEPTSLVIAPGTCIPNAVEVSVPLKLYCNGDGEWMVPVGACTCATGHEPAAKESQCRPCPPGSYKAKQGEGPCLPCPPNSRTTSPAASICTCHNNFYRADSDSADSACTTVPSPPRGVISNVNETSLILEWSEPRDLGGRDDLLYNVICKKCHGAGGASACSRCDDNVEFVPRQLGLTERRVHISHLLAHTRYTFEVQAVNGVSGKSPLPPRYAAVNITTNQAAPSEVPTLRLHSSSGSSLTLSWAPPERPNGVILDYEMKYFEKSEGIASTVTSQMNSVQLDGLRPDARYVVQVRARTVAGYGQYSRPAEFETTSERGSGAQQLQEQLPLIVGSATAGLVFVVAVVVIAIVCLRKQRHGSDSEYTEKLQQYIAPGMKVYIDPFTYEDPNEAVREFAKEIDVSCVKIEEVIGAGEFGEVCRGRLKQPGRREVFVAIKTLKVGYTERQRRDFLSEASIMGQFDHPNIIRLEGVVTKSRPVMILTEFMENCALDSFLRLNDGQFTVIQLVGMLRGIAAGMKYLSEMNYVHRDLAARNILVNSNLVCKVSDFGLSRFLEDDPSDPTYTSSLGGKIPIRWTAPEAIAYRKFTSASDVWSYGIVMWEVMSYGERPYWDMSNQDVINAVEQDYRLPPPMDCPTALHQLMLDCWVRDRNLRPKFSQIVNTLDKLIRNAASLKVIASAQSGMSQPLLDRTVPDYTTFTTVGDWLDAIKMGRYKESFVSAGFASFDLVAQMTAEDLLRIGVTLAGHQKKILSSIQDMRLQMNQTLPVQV
SMILES,assay,setting,remaining binding [%]
CN(CCCC(F)(F)F)c1nccc(-c2cnn3ncccc23)n1,binding,1 µM,87
O=C(c1ccc(Nc2nccc(-c3cc4ccccc4s3)n2)cc1)N1CCC(N2CCCC2)CC1,"binding, competition with immobilised ligand",1 µM,100
CN(C)c1ncc(F)c(-c2cnn3ncccc23)n1,binding,1 µM,76
O=C(c1ccc(Nc2ncc(Cl)c(-c3ccc(Cl)s3)n2)cc1)N1CCC(N2CCCC2)CC1,"binding, competition with immobilised ligand",1 µM,88
COc1ncc2cc3ccccc3nc2c1C#N,"cell-free assay, competition with immobilised ligand",5 µM,1.4
C[C@@H](c1ccc(-n2cnc3c(N)ncnc32)cc1)N1CCc2nn(C)c(Cc3ccccc3)c2C1=O,"binding, competition with immobilised ligand",0.1 µM,90
F[C@@H]1CCN(c2nccc(-c3cnn4ncccc34)n2)C1,binding,1 µM,77
Cc1c(C(=O)O)cc(-c2ccc(C3CCNCC3)cc2)c2ccc(-c3ccc(C(F)(F)F)cc3)cc12,"cell-free assay, competition with immobilised ligand",1 µM,100
CNC(=O)[C@@H]1CC[C@@H](n2c(-c3ccc4cnccc4c3)nc3ccc(C(=O)NCc4cccc(C(N)=O)c4)cc32)C1,"binding, competition with immobilised ligand",1 µM,100
C[C@@H]1CCN(c2nccc(-c3cnn4ncccc34)n2)C1,binding,1 µM,100
COc1ccc2c(c1)O[C@@H](c1ccc(OC)c(OC)c1)C[C@H]2NC(=O)C1(c2ccc3c(c2)OC(F)(F)O3)CC1,"cell-free assay, competition with immobilised ligand",1 µM,90
O=C(NCC1CCOCC1)c1n[nH]cc1NC(=O)c1c(F)cccc1F,"binding, competition with immobilised ligand",1 µM,100
O=C(O)c1cc(-c2ccc(C3CCNCC3)cc2)c2ccc(-c3ccc(C(F)(F)F)cc3)cc2c1,"cell-free assay, competition with immobilised ligand",1 µM,100
C=CC(=O)N1CCC(C(=O)NCC(=O)N2CCN(c3nc(-c4cnc(N)nc4C(F)F)nc(N4CCOCC4)n3)CC2)CC1,"binding, competition with immobilised ligand",1 µM,98
Cc1cc(-n2nc(Cc3cc(F)cc(C(F)(F)F)c3)nc2C)ccc1C(N)=O,"cell-free assay, competition with immobilised ligand",1 µM,100
N[C@H]1CCN(c2nccc(-c3cnn4ncccc34)n2)C1,binding,1 µM,97
CCS(=O)(=O)c1cc2cc(C[C@@](O)(CC(C)(C)c3ccc(F)cc3C(N)=O)C(F)(F)F)[nH]c2cn1,"cell-free assay, competition with immobilised ligand",1 µM,92
CN(C)c1nccc(-c2cnc3ncccn23)n1,binding,1 µM,91
C[C@@H](c1cccc(C#N)c1)n1cc(Cl)cc(C(N)=O)c1=N,"cell-free assay, competition with immobilised ligand",1 µM,85
CCN1CCN(Cc2ccc(C(=O)Nc3ccc(C)c(Oc4ccc5c(c4)CC(=O)N5)c3)cc2C(F)(F)F)CC1,"binding, competition with immobilised ligand",1 µM,100
